Screens from PubChem.
Lmaj promast = Leishmania major promastigote growth inhibition, primary screen. Leishmania major promastigotes, resazurin fluorescence viability. inhibition, % at 10 µM. 200,000 tested, 9% active; in the data active means inhibition above about 50%;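 further: promastigotes grown with compound for 44 hours at 28 °C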
T cruzi repl = inhibitors of intracellular T. cruzi growth, primary screen, luminescence, NIH3T3 host cells. T. cruzi beta-gal in NIH3T3, 90 h. inhibition, % (test concentration not listed). 300,000 tested, 1.4% active. AID 1885, 2009;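 active means mean inhibition across valid replicates above about 55%, limit read from the data; inconclusive means mean below that limit but half or more replicates reach it; inactive means mean below it, under half of replicates reach it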;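 further: signal also drops with host cell toxicity which is not excluded here; 0% = plate median of DMSO wells and 100% = zero luminescence signal; higher percent means less beta-gal luminescence so fewer parasites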
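System: Mouse NIH/3T3 fibroblasts infected with β-gal-expressing T. cruzi Tulahuen C4 | Quantity: NIH/3T3 cells, 5,000 per well | Reagent: 5000 reporter trypomastigotes per well | Dosing: Compound pinned at 50 nL/well, DMSO | Schedule: 3 h host attachment, then at least 90 h co-culture | Detection: GalScreen luminescence, 60 min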
CSC inhib = cancer stem cell viability inhibitors, primary screen, luminescence | cancer stem cell-like cells viability | inhibition, % at 7.5 µM | 300,000 tested, 1.1% active | AID 2717, 2010; in the data active means inhibition above about 75%; inconclusive means no clear call, values can overlap the other calls; tested in HMLE shEcad cells
Beta apoptosis = inhibitors of cytokine-induced beta cell apoptosis, primary screen, luminescence | INS-1E cytokine-induced death, ATP luminescence, 48 h; percent of positive-control rescue, neutral wells zero | protection from apoptosis, % (no concentration beside the values) | AID 435005, 2010 | 300,000 tested, 0.8% active;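 active means Every replicate reaches about 75%, or at least half do and their mean reaches it too, limit read from the data; inconclusive means At least half of replicates reach the limit but their mean does not; inactive means Under half of replicates reach the limit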;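 further: 0% = cytokine-treated negative control wells and 100% = positive control rescue; higher means more ATP so stronger rescue from cytokine killing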
SKKanGAS inh = S. pyogenes SKKanGAS growth inhibitors in kanamycin, primary screen, streptokinase expression inhibitor project, SKKanGAS strain, BacTiter-Glo luminescence; 300,000 tested, 1.3% active; inhibition, % at 7.5 µM; 6 h;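 active means mean replicate score, as percent of positive control median, at least 50; inconclusive means mean below 50 but one replicate at or above 50; inactive means mean and every replicate below 50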;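 further: strain carries kanamycin resistance gene driven by streptokinase promoter and grows in 40 µg/ml kanamycin; loss of luminescence reflects streptokinase promoter inhibition or plain growth inhibition; 0% = median of DMSO wells and 100% = positive control at its reference dose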
Mdm2 MdmX PPI = inhibitors of human Mdm2-MdmX association, primary screen, cell-based, luminescence, split luciferase, SaOS-2, uHTS | SaOS-2 split-luciferase Mdm2/MdmX complementation | 330,000 tested, 3% active | Protein Mdm4 (Homo sapiens) + E3 ubiquitin-protein ligase Mdm2 (Homo sapiens), … | inhibition, % at 8 µM;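 active means inhibition of at least 50% at 8 µM in the primary screen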
Target sequence (O15151 whole entry, looked up): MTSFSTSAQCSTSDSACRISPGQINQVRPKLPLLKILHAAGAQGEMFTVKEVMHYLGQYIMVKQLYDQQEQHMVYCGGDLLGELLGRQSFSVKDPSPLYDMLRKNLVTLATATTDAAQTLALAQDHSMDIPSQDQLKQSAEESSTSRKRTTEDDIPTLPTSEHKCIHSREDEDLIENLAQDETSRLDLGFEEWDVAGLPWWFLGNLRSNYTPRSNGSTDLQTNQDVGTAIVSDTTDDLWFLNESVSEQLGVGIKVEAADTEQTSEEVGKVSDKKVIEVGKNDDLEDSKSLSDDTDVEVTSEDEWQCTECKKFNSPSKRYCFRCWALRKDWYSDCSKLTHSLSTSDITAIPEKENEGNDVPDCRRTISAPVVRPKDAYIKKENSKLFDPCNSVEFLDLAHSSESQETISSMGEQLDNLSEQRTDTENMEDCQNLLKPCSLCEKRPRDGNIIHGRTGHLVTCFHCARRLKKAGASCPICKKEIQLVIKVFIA
Target sequence (Q00987 whole entry, looked up): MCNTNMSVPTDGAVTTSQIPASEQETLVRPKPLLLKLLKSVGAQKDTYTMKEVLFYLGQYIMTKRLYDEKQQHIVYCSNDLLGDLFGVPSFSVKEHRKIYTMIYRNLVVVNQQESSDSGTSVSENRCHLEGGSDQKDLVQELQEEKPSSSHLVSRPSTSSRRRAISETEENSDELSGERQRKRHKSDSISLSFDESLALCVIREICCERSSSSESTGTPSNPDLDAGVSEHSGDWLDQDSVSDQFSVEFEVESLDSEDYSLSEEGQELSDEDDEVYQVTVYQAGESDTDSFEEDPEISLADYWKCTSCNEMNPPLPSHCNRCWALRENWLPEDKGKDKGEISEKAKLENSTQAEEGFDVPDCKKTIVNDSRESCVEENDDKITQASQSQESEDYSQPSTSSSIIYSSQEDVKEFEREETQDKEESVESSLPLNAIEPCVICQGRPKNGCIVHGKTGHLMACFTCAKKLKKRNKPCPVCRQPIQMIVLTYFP
Numbers without * were called inactive; ? = inconclusive; / = no result shown. In the library only some 9.4% were active in any assay of this set; here they are far more common.

SMILES | Lmaj promast | T cruzi repl | CSC inhib | Beta apoptosis | SKKanGAS inh | Mdm2 MdmX PPI
NNC(=O)COc1ccc(C(F)(F)F)cc1 | -1 | -5 | -1 | -3 | 4 | 0
Cc1cc(-c2ccccc2)nc(SC(C(=O)O)c2ccccc2)n1 (stereo not given) | -3 | 2 | -13 | -2 | -2 | 18
COc1ccc(OC)c(/C=C/C(=O)N(C)CC(=O)Nc2ccc(N3CCOCC3)cc2)c1 | / | / | -9 | 3 | / | -21
COc1ccccc1CNC(=S)NCc1ccc(F)cc1 | / | -11 | -21 | -1 | 7 | -6
Clc1cccc(Nc2ncnc3c2cnn3-c2ccccc2)c1 | / | 17 | 56 | / | 64* | -20
c1ccc2cc(CCO[C@H]3CCCCO3)ncc2c1 | / | / | -4 | 0 | / | 2
COc1ccc(NC(=O)NN2CCN(C)CC2)cc1OC | / | 40 | -10 | -2 | 2 | 8
O=C(NC12CC3CC(CC(C3)C1)C2)N1CCN(C2CCCCC2)CC1 | 85* | -18 | -2 | -3 | -15 | -4
O=C(/C=C/c1cccs1)NCc1cccs1 | / | -5 | -3 | 2 | -2 | -16
Cc1ccc(C)c(S(=O)(=O)Nc2ccc3sc(C)nc3c2)c1 | 95* | 3 | 12 | 6 | 8 | 13
O=S(=O)(c1cccs1)N1CCN(CCOc2ccc(Cl)cc2)CC1 | / | / | 24 | -6 | / | 14
O=[N+]([O-])c1cc(-c2nc(-c3ccncc3)no2)cc([N+](=O)[O-])c1 | 94* | 32 | / | -4 | -1 | -6
CCOC(=O)[C@@H]1[C@H]2COc3cc(OC)ccc3[C@@H]2N2C(=O)N(c3ccc(Cl)cc3)C(=O)[C@]12C | / | 20 | -1 | / | 16 | -10
CC(C)[C@H](NC(=O)c1ccccc1)C(=O)OCC(=O)N1CC2(C)CC1CC(C)(C)C2 (stereo not given in full) | 53* | 16 | 23 | 0 | 5 | -13
COc1ccc(OC)c(/C=N/N(C)c2ccccc2)c1 | 60* | -23 | -3 | -11 | 1 | -88
CSc1cccc(NC(=S)N2CCC(N(C)C3CCCCC3C)CC2)c1 (stereo not given) | 82* | 0 | 50 | -6 | -5 | -2
C=CCC(CC=C)(NC(=O)c1ccccc1C(=O)O)c1ccccc1 | 27 | -9 | 7 | -5 | -17 | 0
C=CCc1ccc(OCC(O)CN2CCN(Cc3ccc(Cl)cc3)CC2)c(OC)c1 (stereo not given) | 93* | 34 | 42 | -1 | -3 | 32
O=C(Nc1ncccn1)c1cccc(F)c1 | / | -9 | -6 | -7 | -3 | -24
COCCN(Cc1cc2cc(C)ccc2n2nnnc12)C(=S)Nc1ccc(C)cc1 | 57* | 3 | 0 | 3 | 11 | 30
O=C(Oc1ccc(Br)cc1C(=O)/C=C/c1ccccc1F)c1ccco1 | 100* | 5 | ? | 12 | 12 | 23
O=C(N/N=C/c1ccco1)c1cc(-c2ccncc2)nc2ccccc12 | / | -11 | / | / | 4 | 43
CCOc1ccc(C(=O)N[C@H](C(=O)NNC(=O)c2cccs2)C(C)C)cc1 | / | / | -13 | -3 | / | -5
O=C(Nc1ccc(Oc2cccnc2)cc1)C1CCN(Cc2cc(Cl)ccc2O)CC1 | / | -17 | 20 | -7 | 0 | 41
COC1=C(Nc2ccc(OC)cc2)C(=O)c2ccccc2C1=O | 69* | 9 | -8 | 21 | -1 | -15
SMILES | Lmaj promast | T cruzi repl | CSC inhib | Beta apoptosis | SKKanGAS inh | Mdm2 MdmX PPI
OC(COc1ccc2ccccc2c1)Cn1ccnc1 (stereo not given) | 98* | 48 | / | / | 11 | 14
O=c1c2ccccc2c(-c2ccccc2)nn1Cc1c(Cl)cccc1Cl | 5 | 38 | 36 | 0 | 75* | 20
Cc1occc1C(=O)N/N=C/C1=C(N2CCOCC2)C(=C\c2ccc(Cl)cc2)/CC1 | -3 | 16 | 4 | 1 | 7 | 6
COc1ccc(OC)c(/C=N/NC(=O)c2ccc3nc[nH]c3c2)c1 | / | 0 | -15 | 1 | 1 | -2
O=C(Nc1ccc(F)cc1)c1sc2cc(C(F)(F)F)cnc2c1-c1cccs1 | 56* | 49 | 9 | / | 7 | 47
COc1ccccc1C(=O)Nc1ccnn1C1CCN(Cc2cnc(N(C)C)s2)CC1 | / | 56* | 0 | -4 | 5 | 4
O=C(CSc1nc2ccccc2n1Cc1ccccc1)N/N=C/c1ccco1 | 50* | / | 9 | 5 | 1 | -4
CC1(C)C2CC=C(/C=N/NC(=O)C(N)=O)C1C2 (stereo not given) | / | -3 | -13 | -6 | -17 | 0
COc1ccc(C2c3ccc(O)cc3Oc3ncn(CCN4CCOCC4)c(=N)c32)cc1 (stereo not given) | / | 5 | -3 | -1 | -3 | 32
C/C(N)=C(/C#N)C(=O)CSc1nc2cc(Cl)ccc2c(=O)n1-c1ccc(C)cc1 | 8 | 18 | / | 17 | 1 | 10
Cc1ccc(C(C(=O)NC(C)(C)C)N(CC2CCCO2)C(=O)Cn2nnc(-c3ccc(C)o3)n2)cc1 (stereo not given) | 54* | ? | -18 | / | -12 | -2
COc1ccc(C#Cc2c(-c3ccsc3)oc3ccc(N4CCOCC4)cc23)cc1 | / | 11 | 47 | -2 | -2 | 14
O=C(CN1CCN(Cc2ccc(Cl)cc2)C1=O)NCCCN1CCOCC1 | -3 | -8 | -15 | -5 | -2 | 9
CCN(Cc1ccccc1)S(=O)(=O)c1cc(C(=O)NC(C)C2CC3CCC2C3)ccc1OC (stereo not given) | 84* | -12 | 14 | 15 | 8 | 27
COc1ccccc1N(CC(O)Cn1c2ccccc2c2ccccc21)S(=O)(=O)c1ccccc1 (stereo not given) | 54* | 63* | 11 | 6 | ? | 8
Cc1noc(C)c1COc1cccc(C(=O)Nc2ccc(C#N)cc2)c1 | 83* | 17 | -7 | 7 | -5 | 22
O=[N+]([O-])c1ccc(/C=N/N2CCN(c3ccncc3S(=O)(=O)N3CCCCC3)CC2)cc1 | 99* | 50 | 8 | 2 | 17 | -3
COc1cccc(CN(C)C(=O)[C@@H](NC(=O)c2ccc(C)cc2)C(C)C)c1 | / | 2 | 7 | -3 | 4 | -25
Cc1nc2ccccn2c1-c1ccnn1S(=O)(=O)c1ccc(F)cc1 | / | 8 | 30 | 17 | -5 | 36
O=C(N[C@@H](Cc1ccccc1)C(=O)N[C@@H](Cc1ccccc1)C(=O)O)OCc1ccccc1 | / | -13 | -13 | 4 | 5 | 12
CN(C(=O)COC(=O)Cn1c(C(F)(F)F)nc2ccccc21)c1c(N)n(Cc2ccccc2)c(=O)[nH]c1=O | / | -12 | / | 1 | 7 | 9
Cc1ccc(CNC(=O)CN(C)S(=O)(=O)c2ccc(F)cc2)cc1 | / | 6 | 14 | -1 | -9 | 11
O=C(CCc1ccc(S(=O)(=O)N2CCOCC2)cc1)Nc1nc(COc2ccccc2)cs1 | 96* | 4 | 25 | 51 | -12 | 10
CCOC(=O)c1c(OCC)[nH]c2c1cc(O)c1ccccc12 | 99* | -17 | 23 | -4 | 34 | 8
CCOC(=O)CCc1c(C)nc(SCCCn2c(=O)[nH]c3ccccc32)c(C#N)c1C | 2 | 15 | -11 | 7 | -3 | 13
CCC(=O)N1CCc2cc(S(=O)(=O)NCCC(=O)NC3CCCCCC3)ccc21 | / | 1 | 0 | -2 | -11 | 16
